Test results as given in ChEMBL document CHEMBL4689842, “EUbOPEN Chemogenomics Library wave 1” (2021).
“And” between values parts separate entries of the source, which are not always exact repeats. Equal values may be shown once.

System: U2OS
Test: Multiplex assay against U2OS
Format: toxicity, cell-based
Settings: human
Method in brief: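 Compound was added to live cells that had been stained at seeding with Hoechst33342, BioTracker Green Microtubule Cytoskeleton Dye, MitoTracker Red and Annexin V Alexa Fluor 680, and imaging followed on a CQ1 microscope at 37°C and 5% CO2. CellPathfinder machine-learning gating divided cells into Hoechst high-intensity objects or normal cells, normal cells into healthy, pyknosed or fragmented nuclei, and pyknosed cells into mitotic or apoptotic. Tubulin, mitochondrial-mass and membrane-permeability phenotypes are per cents of healthy-nucleus cells.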

[1] = 12 h, 1 µM, compound concentration 1 uM, replicate 1
[2] = 12 h, 1 µM, compound concentration 1 uM, replicate 2
[3] = 12 h, 10 µM, compound concentration 10 uM, replicate 1
[4] = 12 h, 10 µM, compound concentration 10 uM, replicate 2
[5] = 24 h, 1 µM, compound concentration 1 uM, replicate 1
[6] = 24 h, 1 µM, compound concentration 1 uM, replicate 2
[7] = 24 h, 10 µM, compound concentration 10 uM, replicate 1
[8] = 24 h, 10 µM, compound concentration 10 uM, replicate 2
[9] = 48 h, 10 µM, compound concentration 10 uM, replicate 1
[10] = 48 h, 10 µM, compound concentration 10 uM, replicate 2

## CN[C@@H]1C[C@H]2O[C@@](C)([C@@H]1OC)n1c3ccccc3c3c4c(c5c6ccccc6n2c5c31)C(=O)NC4 [STAUROSPORINE]
[1]
  Population Apoptotic (%): 53%
  Population Fragmented Nuclei (%): 47%
  Population Healthy Nuclei (%): 12%
  Population Hoechst High Intensity Objects (%): 4%
  Population Membrane Permeable-Phenotype (%): 89%
  Population Mitochondria Different-Phenotype (%): 57%
  Population Mitotic Cells (%): 46%
  Population Normal (%): 95%
  Population Pyknosed Nuclei (%): 40%
  Population Tubulin-Different-Phenotype (%): 89%
[2]
  Population Apoptotic (%): 62%
  Population Fragmented Nuclei (%): 65%
  Population Healthy Nuclei (%): 3%
  Population Hoechst High Intensity Objects (%): 7%
  Population Membrane Permeable-Phenotype (%): 100%
  Population Mitochondria Different-Phenotype (%): 83%
  Population Mitotic Cells (%): 37%
  Population Normal (%): 92%
  Population Pyknosed Nuclei (%): 30%
  Population Tubulin-Different-Phenotype (%): 91%
[3]
  Population Apoptotic (%): 51% and 87% and 83%
  Population Fragmented Nuclei (%): 45% and 41% and 40%
  Population Healthy Nuclei (%): 5% and 0% and 1%
  Population Hoechst High Intensity Objects (%): 6% and 7% and 3%
  Population Membrane Permeable-Phenotype (%): 94% and 100% and 71%
  Population Mitochondria Different-Phenotype (%): 50% and 100% and 85%
  Population Normal (%): 93% and 92% and 96%
  Population Pyknosed Nuclei (%): 48% and 57% and 58%
  Population Tubulin-Different-Phenotype (%): 94% and 100%
[4]
  Population Apoptotic (%): 86% and 56% and 73%
  Population Fragmented Nuclei (%): 26% and 64% and 42%
  Population Healthy Nuclei (%): 15% and 6% and 12%
  Population Hoechst High Intensity Objects (%): 15% and 8%
  Population Membrane Permeable-Phenotype (%): 95% and 84%
  Population Mitochondria Different-Phenotype (%): 75% and 71% and 84%
  Population Normal (%): 84% and 91%
  Population Pyknosed Nuclei (%): 29% and 45%
  Population Tubulin-Different-Phenotype (%): 91% and 92%
[5]
  Population Apoptotic (%): 93%
  Population Fragmented Nuclei (%): 34%
  Population Healthy Nuclei (%): 22%
  Population Hoechst High Intensity Objects (%): 14%
  Population Membrane Permeable-Phenotype (%): 96%
  Population Mitochondria Different-Phenotype (%): 56%
  Population Mitotic Cells (%): 6%
  Population Normal (%): 85%
  Population Pyknosed Nuclei (%): 42%
  Population Tubulin-Different-Phenotype (%): 92%
[6]
  Population Apoptotic (%): 94%
  Population Fragmented Nuclei (%): 58%
  Population Healthy Nuclei (%): 10%
  Population Hoechst High Intensity Objects (%): 13%
  Population Membrane Permeable-Phenotype (%): 95%
  Population Mitochondria Different-Phenotype (%): 66%
  Population Mitotic Cells (%): 5%
  Population Normal (%): 86%
  Population Pyknosed Nuclei (%): 31%
  Population Tubulin-Different-Phenotype (%): 91%
[7]
  Population Apoptotic (%): 93% and 90% and 94%
  Population Fragmented Nuclei (%): 48% and 46% and 38%
  Population Healthy Nuclei (%): 0% and 15%
  Population Hoechst High Intensity Objects (%): 5% and 11%
  Population Mitochondria Different-Phenotype (%): 50% and 45%
  Population Mitotic Cells (%): 6% and 9% and 5%
  Population Normal (%): 94% and 88%
  Population Pyknosed Nuclei (%): 50% and 52% and 45%
  Population Tubulin-Different-Phenotype (%): 50% and 100% and 94%
[8]
  Population Apoptotic (%): 88% and 96% and 77%
  Population Hoechst High Intensity Objects (%): 27% and 26%
  Population Membrane Permeable-Phenotype (%): 95% and 92%
  Population Mitochondria Different-Phenotype (%): 95% and 69% and 92%
  Population Normal (%): 72% and 73%
  Population Pyknosed Nuclei (%): 36% and 23% and 38%
  Population Tubulin-Different-Phenotype (%): 95% and 92%
[9]
  Population Apoptotic (%): 95%
  Population Fragmented Nuclei (%): 51% and 55%
  Population Healthy Nuclei (%): 0%
  Population Hoechst High Intensity Objects (%): 7% and 11%
  Population Mitochondria Different-Phenotype (%): 66% and 100%
  Population Mitotic Cells (%): 4%
  Population Normal (%): 92% and 88%
  Population Pyknosed Nuclei (%): 47% and 43%
  Population Tubulin-Different-Phenotype (%): 100%
[10]
  Population Apoptotic (%): 89% and 100%
  Population Fragmented Nuclei (%): 22% and 13%
  Population Healthy Nuclei (%): 49% and 56%
  Population Hoechst High Intensity Objects (%): 18% and 25%
  Population Mitochondria Different-Phenotype (%): 96% and 92%
  Population Mitotic Cells (%): 10% and 0%
  Population Normal (%): 81% and 74%
  Population Pyknosed Nuclei (%): 28% and 30%
  Population Tubulin-Different-Phenotype (%): 96% and 92%
